Source: ChEMBL document CHEMBL2203081 (Bioorg Med Chem Lett, 2012)
Activity calls are given as the source filed them. No cut-off for these calls is given here.

Tests used:
[1] = biological target: Casein kinase I isoform gamma-1 (Homo sapiens) (UniProt Q9HCP0); assay: Inhibition of CSNK1G1 assessed as residual activity at 10 uM relative to control
In short: (§1)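 Competition kinase-binding assay (KINOMEscan) across a non-redundant panel of 329 kinases beyond the radiometric panel; residual binding expressed relative to control.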

[2] = biological target: Calcium/calmodulin-dependent protein kinase type II subunit delta (Homo sapiens) (UniProt Q13557); assay: Inhibition of CAMK2D assessed as residual activity at 10 uM relative to control
[3] = biological target: Ribosomal protein S6 kinase alpha-5 (Homo sapiens) (UniProt O75582); assay: Inhibition of RPS6KA5 N-terminal domain 1 assessed as residual activity at 10 uM relative to control
[4] = biological target: Rho-associated protein kinase 2 (Homo sapiens) (UniProt O75116); assay: Inhibition of ROCK2 assessed as residual activity at 10 uM relative to control
[5] = biological target: T1, Serine/threonine-protein kinase D1 (Homo sapiens) (UniProt Q15139); assay: Inhibition of PRKD1 assessed as residual activity at 10 uM relative to control
T1 sequence (whole entry): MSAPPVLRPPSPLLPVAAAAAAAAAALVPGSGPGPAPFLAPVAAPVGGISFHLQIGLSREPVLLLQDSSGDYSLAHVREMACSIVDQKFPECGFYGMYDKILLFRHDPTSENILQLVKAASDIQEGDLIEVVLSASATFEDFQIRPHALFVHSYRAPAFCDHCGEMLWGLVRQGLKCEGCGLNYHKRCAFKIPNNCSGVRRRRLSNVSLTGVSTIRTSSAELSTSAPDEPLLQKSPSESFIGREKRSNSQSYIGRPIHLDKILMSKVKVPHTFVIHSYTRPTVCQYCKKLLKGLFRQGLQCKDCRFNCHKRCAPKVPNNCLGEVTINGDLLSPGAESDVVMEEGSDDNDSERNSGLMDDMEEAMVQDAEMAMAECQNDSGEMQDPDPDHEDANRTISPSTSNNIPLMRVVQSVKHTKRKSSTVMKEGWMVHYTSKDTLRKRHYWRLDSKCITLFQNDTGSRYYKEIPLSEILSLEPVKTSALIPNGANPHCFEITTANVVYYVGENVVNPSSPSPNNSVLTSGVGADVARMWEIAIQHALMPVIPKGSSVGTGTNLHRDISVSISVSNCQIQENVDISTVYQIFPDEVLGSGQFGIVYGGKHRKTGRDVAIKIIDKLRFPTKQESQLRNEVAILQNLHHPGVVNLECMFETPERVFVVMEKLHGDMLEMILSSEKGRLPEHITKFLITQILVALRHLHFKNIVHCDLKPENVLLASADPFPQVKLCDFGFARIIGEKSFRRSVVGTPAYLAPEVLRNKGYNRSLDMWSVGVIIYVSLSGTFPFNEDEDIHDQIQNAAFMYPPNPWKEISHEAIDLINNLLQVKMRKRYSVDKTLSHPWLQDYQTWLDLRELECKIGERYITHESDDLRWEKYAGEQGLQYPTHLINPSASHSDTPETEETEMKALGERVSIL

Mus musculus = assay: Inhibition of LRRK2 in mouse assessed as inhibition of Ser910 autophosphorylation in spleen at 100 mg/kg, ip by immunoblot method; assay type: functional, organism-based; parameters: dose 100 mg/kg
[6] = biological target: MAP kinase-activated protein kinase 5 (Homo sapiens) (UniProt Q8IW41); assay: Inhibition of PRAK assessed as residual activity at 10 uM
[7] = Inhibition of PHK assessed as residual activity at 10 uM
[8] = biological target: T2, NUAK family SNF1-like kinase 1 (Homo sapiens) (UniProt O60285); assay: Inhibition of NUAK1 assessed as residual activity at 10 uM
T2 sequence (whole entry): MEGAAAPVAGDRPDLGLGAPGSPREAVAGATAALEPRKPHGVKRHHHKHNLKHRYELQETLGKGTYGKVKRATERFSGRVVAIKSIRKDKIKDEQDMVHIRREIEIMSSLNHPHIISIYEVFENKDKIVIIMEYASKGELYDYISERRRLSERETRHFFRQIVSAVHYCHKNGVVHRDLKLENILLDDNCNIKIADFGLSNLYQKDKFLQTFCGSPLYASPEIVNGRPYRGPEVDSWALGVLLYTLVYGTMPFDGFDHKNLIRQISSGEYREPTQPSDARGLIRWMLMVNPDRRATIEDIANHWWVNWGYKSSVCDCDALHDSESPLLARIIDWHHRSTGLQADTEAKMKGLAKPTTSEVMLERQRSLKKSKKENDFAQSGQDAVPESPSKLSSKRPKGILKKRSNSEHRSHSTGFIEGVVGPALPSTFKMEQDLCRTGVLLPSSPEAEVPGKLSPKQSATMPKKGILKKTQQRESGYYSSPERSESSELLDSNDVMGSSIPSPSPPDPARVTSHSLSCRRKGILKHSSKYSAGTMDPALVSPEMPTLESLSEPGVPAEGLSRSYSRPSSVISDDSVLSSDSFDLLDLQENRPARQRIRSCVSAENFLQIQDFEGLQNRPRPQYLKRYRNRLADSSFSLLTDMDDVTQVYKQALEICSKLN

[9] = biological target: Insulin-like growth factor 1 receptor (Homo sapiens) (UniProt P08069); assay: Inhibition of IGF-1R assessed as residual activity at 10 uM
Chain of Insulin-like growth factor 1 receptor (Homo sapiens) (P08069 31-736 limits assumed): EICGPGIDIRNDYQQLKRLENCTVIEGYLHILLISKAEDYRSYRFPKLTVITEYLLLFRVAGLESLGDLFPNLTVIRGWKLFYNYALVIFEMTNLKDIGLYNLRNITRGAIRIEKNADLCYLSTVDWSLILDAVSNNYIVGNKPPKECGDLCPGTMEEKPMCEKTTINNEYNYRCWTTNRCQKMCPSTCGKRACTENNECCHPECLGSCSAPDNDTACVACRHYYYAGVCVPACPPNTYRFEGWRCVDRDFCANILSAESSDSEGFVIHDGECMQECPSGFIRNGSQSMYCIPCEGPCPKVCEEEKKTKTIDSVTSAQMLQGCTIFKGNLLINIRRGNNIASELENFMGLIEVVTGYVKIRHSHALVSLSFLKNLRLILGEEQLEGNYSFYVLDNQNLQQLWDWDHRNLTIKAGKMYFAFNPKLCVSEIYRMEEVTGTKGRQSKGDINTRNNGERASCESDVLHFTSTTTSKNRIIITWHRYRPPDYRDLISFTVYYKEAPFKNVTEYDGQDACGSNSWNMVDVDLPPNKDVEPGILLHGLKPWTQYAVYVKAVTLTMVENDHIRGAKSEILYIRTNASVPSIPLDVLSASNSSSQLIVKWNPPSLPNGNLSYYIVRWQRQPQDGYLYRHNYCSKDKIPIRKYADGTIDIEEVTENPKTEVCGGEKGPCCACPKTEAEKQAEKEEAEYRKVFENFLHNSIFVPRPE
Chain of Insulin-like growth factor 1 receptor (Homo sapiens) (P08069 741-1367 limits assumed): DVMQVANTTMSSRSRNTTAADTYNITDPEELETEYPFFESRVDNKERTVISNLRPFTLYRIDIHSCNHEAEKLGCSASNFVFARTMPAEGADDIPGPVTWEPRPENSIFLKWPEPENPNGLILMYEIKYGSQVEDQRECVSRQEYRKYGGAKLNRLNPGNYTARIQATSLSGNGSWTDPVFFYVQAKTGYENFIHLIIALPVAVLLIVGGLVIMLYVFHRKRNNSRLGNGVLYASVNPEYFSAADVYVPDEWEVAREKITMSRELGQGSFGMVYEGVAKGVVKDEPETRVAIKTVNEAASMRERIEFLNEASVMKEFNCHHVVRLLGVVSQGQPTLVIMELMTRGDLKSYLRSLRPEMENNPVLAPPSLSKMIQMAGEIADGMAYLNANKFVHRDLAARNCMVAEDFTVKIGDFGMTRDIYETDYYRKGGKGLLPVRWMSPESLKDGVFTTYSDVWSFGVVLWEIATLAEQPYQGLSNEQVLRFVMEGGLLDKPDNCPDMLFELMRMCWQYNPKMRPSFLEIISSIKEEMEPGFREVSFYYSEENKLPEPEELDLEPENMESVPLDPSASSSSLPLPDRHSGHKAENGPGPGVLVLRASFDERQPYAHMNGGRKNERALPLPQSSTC
In short: (§2)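 Radioactivity-based enzymatic activity assay of the named kinase, run as part of a 131-kinase specificity panel at the National Centre for Protein Kinase Profiling (Dundee). Residual activity was read at the stated single inhibitor concentration.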

[10] = biological target: Mitogen-activated protein kinase 1 (Homo sapiens) (UniProt P28482); assay: Inhibition of ERK2 assessed as residual activity at 10 uM; in short: as §2
[11] = biological target: Ephrin type-A receptor 5 (Homo sapiens) (UniProt P54756); assay: Inhibition of EPHA5 assessed as residual activity at 10 uM relative to control; in short: as §1
Chain of Ephrin type-A receptor 5 (Homo sapiens) (P54756 whole entry): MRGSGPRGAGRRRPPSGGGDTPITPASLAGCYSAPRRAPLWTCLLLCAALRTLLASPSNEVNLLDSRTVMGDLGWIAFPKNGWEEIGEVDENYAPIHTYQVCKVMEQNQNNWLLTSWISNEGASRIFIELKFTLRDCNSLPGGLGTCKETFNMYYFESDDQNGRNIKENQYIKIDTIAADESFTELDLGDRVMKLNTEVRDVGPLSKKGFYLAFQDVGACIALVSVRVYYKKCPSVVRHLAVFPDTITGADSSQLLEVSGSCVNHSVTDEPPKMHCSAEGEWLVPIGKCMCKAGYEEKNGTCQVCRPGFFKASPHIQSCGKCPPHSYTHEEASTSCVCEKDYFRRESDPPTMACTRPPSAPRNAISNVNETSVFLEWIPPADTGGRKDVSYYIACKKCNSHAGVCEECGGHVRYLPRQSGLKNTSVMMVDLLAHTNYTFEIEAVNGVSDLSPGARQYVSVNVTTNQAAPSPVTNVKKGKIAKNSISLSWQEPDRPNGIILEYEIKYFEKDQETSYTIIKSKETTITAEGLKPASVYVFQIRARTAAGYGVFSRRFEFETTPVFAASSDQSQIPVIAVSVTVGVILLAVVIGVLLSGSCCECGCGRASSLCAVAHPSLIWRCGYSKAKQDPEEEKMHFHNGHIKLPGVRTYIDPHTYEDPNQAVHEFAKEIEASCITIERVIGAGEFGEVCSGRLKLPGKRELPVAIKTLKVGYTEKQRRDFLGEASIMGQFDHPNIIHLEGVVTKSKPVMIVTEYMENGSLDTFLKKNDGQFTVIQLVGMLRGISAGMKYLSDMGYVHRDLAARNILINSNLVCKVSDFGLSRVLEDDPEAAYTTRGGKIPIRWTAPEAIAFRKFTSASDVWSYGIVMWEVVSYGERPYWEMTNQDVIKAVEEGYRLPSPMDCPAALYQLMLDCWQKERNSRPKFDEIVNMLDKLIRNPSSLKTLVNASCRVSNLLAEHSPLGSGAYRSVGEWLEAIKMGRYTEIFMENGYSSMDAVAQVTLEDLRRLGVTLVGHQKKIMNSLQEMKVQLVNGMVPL

[12] = biological target: Epidermal growth factor receptor (Homo sapiens) (UniProt P04626+P00533+Q15303+P21860); assay: Inhibition of EGFR S752-I759del mutant assessed as residual activity at 10 uM relative to control; assay type: protein assay; in short: as §1
[13] = biological target: Tyrosine-protein kinase ZAP-70 (Homo sapiens) (UniProt P43403); assay: Inhibition of ZAP70 assessed as residual activity at 1 uM
[14] = biological target: Myosin light chain kinase, smooth muscle (Homo sapiens) (UniProt Q15746); assay: Inhibition of SmMLCK assessed as residual activity at 1 uM
[15] = biological target: Mitogen-activated protein kinase kinase kinase 9 (Homo sapiens) (UniProt P80192); assay: Inhibition of MLK1 assessed as residual activity at 10 uM relative to control
[16] = biological target: Leucine-rich repeat serine/threonine-protein kinase 2 (Homo sapiens) (UniProt Q5S007); settings: 0.01 to 1 uM
Chain of Leucine-rich repeat serine/threonine-protein kinase 2 (Homo sapiens) (Q5S007 whole entry): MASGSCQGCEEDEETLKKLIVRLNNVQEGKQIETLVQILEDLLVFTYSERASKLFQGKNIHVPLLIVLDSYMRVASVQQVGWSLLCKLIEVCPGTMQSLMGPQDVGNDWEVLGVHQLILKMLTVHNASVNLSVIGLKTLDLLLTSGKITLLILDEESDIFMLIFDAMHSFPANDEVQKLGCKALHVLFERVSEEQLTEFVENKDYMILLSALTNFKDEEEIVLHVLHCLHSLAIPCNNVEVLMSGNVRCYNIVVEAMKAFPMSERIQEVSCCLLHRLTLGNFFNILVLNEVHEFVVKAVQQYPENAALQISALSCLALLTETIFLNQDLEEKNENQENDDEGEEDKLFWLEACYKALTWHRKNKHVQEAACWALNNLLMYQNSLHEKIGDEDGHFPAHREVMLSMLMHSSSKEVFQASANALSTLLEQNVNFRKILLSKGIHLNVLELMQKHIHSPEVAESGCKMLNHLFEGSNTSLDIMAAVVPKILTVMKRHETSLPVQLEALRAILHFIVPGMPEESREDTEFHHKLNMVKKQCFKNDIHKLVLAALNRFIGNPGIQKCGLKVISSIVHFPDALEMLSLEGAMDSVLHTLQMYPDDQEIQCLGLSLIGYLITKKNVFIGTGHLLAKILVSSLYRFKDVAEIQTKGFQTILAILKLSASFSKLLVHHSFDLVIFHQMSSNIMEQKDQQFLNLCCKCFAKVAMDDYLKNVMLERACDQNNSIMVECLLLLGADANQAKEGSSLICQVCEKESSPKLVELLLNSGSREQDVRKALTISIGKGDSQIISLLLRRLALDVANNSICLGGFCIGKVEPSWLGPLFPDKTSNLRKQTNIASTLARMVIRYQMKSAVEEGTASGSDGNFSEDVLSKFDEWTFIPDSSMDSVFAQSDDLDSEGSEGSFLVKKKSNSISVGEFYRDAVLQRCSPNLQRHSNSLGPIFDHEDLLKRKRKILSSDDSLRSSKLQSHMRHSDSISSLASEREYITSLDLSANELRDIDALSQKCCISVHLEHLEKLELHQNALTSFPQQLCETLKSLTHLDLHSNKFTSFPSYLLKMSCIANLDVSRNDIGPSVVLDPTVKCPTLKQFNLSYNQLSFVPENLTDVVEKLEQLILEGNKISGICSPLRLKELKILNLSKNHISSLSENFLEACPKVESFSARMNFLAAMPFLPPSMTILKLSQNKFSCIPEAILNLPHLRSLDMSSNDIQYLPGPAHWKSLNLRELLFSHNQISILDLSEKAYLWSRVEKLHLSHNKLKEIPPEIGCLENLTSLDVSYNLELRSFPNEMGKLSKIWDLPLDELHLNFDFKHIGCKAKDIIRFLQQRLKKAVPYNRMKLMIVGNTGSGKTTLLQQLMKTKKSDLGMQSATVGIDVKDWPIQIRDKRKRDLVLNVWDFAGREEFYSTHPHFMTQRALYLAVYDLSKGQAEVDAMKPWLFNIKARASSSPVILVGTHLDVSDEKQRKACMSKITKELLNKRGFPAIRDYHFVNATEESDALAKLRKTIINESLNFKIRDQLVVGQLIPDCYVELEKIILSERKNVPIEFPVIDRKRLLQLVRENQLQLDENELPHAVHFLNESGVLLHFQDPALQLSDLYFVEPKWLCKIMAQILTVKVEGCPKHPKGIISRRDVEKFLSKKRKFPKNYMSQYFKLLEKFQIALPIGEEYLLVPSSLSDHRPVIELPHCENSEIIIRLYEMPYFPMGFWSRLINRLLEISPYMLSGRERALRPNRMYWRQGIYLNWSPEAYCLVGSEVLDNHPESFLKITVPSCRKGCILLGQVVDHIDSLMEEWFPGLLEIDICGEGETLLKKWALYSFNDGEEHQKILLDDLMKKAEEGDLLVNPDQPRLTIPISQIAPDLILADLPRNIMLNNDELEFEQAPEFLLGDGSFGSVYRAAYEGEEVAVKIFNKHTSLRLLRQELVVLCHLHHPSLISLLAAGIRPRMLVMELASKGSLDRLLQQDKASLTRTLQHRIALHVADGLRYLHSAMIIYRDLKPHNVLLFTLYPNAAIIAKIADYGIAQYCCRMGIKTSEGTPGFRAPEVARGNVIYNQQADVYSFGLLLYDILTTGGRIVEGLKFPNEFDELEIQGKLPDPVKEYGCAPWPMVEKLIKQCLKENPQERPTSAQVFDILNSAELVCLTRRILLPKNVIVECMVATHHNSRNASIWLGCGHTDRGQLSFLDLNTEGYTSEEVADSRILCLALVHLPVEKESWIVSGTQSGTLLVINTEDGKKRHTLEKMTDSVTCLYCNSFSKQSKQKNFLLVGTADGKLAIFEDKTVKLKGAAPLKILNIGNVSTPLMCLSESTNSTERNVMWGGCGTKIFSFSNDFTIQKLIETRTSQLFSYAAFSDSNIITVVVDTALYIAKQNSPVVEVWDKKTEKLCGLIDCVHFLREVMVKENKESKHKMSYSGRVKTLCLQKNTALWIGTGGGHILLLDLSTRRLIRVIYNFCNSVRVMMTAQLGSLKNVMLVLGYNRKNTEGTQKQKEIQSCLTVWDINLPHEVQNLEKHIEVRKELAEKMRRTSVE

[17] = test system: Leucine-rich repeat serine/threonine-protein kinase 2 (Homo sapiens), Q5S007 [A2016T]; settings: HEK293, 1 to 3 uM
Chain of Leucine-rich repeat serine/threonine-protein kinase 2 (Homo sapiens), Q5S007 [A2016T] (Q5S007 whole entry A2016T): as the sequence (Q5S007 whole entry) above, with A2016T counted along it

[18] = biological target: Leucine-rich repeat serine/threonine-protein kinase 2 (Homo sapiens) (UniProt Q5S007); settings: HEK293, 0.3 to 1 uM

## O=C(Nc1cccnc1)c1cc(-c2ccnc(F)c2)ccc1OCc1ccccc1
[1]
  Activity: 79%
[2]
  Activity: 64%
[3]
  Activity: 77%
[4]
  Activity: 47%
[5]
  Activity: 41%
Mus musculus
  inhibition: Active
[6]
  Activity: 114%
[7]
  Activity: 75%
[8]
  Activity: 58%
[9]
  Activity: 117%
[10]
  Activity: 115%
[11]
  Activity: 48%
[12]
  Activity: 81%
[13]
  Activity: 103%
[14]
  Activity: 32%
[15]
  Activity: 74%
[16]
  inhibition: Active
[17]
  inhibition: Active
[18]
  inhibition: Active
